Rows were chosen to be rich in hits. Some 4% of all compounds tested hit in one or more screens of this group.
FAS-TE inh – FAS thioesterase (human) inhibition; P49327; recombinant FAS-TE, OMFH fluorogenic substrate, fluorescence endpoint; inhibition, % at 15 µM; 360,000 tested, 0.67% active; AID 602261;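 active = compounds whose normalised, plate-corrected inhibition of enzyme fluorescence in the single-dose primary screen is 50% or more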;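 note: 0% = DMSO with enzyme and 100% = substrate without enzyme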
SENP1 FRET inh – inhibitors of human SENP1 SUMO protease catalytic domain; 360,000 tested, 0.21% active; Q9P0U3; recombinant SENP1 catalytic domain, CyPet-SUMO1-YPet FRET cleavage; inhibition, % at 10 µM;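 active = inhibition at least 30% at 10 µM, raw YFP signal under a set limit, fluorescence ratio 0.5 to 1.5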;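 note: 0% = enzyme with DMSO and 100% = no enzyme wells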
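Test system: recombinant human SENP1 catalytic domain, His6-tagged / Medium: pH 8 Tris buffer with EDTA, NaCl, BME, BSA, NP40, catalase / Also added: SUMO1 FRET substrate flanked by Cypet and Ypet, 25 nM / Times: 50 min reaction at room temperature / Signal: FRET, CFP and YFP emission / Control set: no-enzyme low control and enzyme-plus-DMSO high control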
iPSC survival up – enhancers of human iPSC single-cell survival | hiPSC single-cell survival, ATPlite luminescence; 100% = ROCK inhibitor wells, 0% = DMSO | survival enhancement, % at 20 µM | 360,000 tested, 0.044% active | AID 602274; in the data active = survival enhancement above about 18%;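 note: cells exposed to compounds for 16 hours before the ATP read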
Arrestin-AP2 inh – inhibitors of human beta-arrestin and AP2 interaction. FITC-arrestin peptide / GST-AP2 beads, flow cytometry; AP2 beta2 appendage carries R879A mutation. inhibition, % at 10 µM. 340,000 tested, 0.31% active. AID 504490;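 active = inhibition above a set limit, near 3 SD of compounds lacking own fluorescence, cut at about 54% in these data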;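 note: plate controls were DMSO wells for no effect and 5 µM unlabelled arrestin peptide for full effect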
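Material – GST-tagged AP2 beta2-adaptin appendage (R879A) on 4 µm glutathione beads · Probe or stimulus – fluorescein-tagged arrestin peptide at 50 nM final · Timing – 12 min plus 1 h, RT · Detection – bead flow cytometry, FITC channel · Read-out basis – inhibition as reduced fluorescein signal on beads, percent · Medium – PBS plus Tween 20 (0.05%) and BSA (0.1%)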
GRIN3A LBD mod – NR3A (human) ligand-binding domain modulation | 340,000 tested, 2.5% active | NR3A LBD differential scanning fluorimetry, Tm shift; 0% = protein alone, 100% = glycine-bound protein | Tm shift relative to glycine control, % at 25 µM;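 active = melting temperature shift of at least 10% of the positive control shift, at one fixed dose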
H9c2 protect – modulators protecting cardiomyocytes from myocardial damage | protection from H2O2 cell death, % at 20 µM | 360,000 tested, 0.63% active | H9c2 cardiomyocytes, H2O2 injury protection, ATPLite, 2 h;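 active = compounds giving at least 50% protection of heart cells from peroxide-induced death in the single-dose screen, raw or plate-pattern-corrected value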;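 note: 0% = DMSO wells with peroxide and 100% = DMSO wells without peroxide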
* marks the source's active call; other numbers are inactive results; / = no result shown.

SMILES	FAS-TE inh	SENP1 FRET inh	iPSC survival up	Arrestin-AP2 inh	GRIN3A LBD mod	H9c2 protect
CCCCNC(=O)C1(C)CCCCN1C(=O)c1c(C)noc1C (stereo not drawn)	-6.7	-1.4	-3.5	/	/	-4.8
CCOC(=O)/C(C#N)=C/c1cc2ccccc2nc1Cl	-6.9	1.1	0.1	-3.9	3.8	4.1
Cc1ccc(-c2cc(C#N)c(=O)n(Cc3c(Cl)cccc3Cl)c2)cc1	16.8	-18.1	2.3	24.7	0.8	-9.2
Cc1ccc(-n2c(=O)c3sccc3n(Cc3cc(=O)n4cc(Cl)ccc4n3)c2=O)cc1F	7.2	-1.3	-0.9	12.6	14.8*	16.7
O=C(NC(NC(=S)Nc1ccccc1C(=O)O)C(Cl)(Cl)Cl)c1cccc([N+](=O)[O-])c1 (stereo not drawn)	7.8	0.3	-2.1	5.5	15.8*	0.2
CCOC(=O)c1ccc(NC(=O)Nc2ccc(OC)c(OC)c2)cc1	2.0	-2.3	6.8	2.4	16.1*	19.8
CCc1ccc(/C=N/NC(=O)c2c[nH]c3ccccc23)s1	10.3	-0.9	-2.9	1.1	29.7*	-3.9
CCOC(=O)Nc1ccc2nc(N3CCCCCC3)sc2c1	4.3	0.9	0.2	40.7	21.0*	-7.3
Cc1ccc(OCC(=O)Nc2nc(-c3ccccn3)cs2)c(C)c1	6.5	-6.1	0.2	-4.6	1.3	53.0*
CCOC(=O)c1sc2nc(C)cc(C)c2c1N	-4.9	-27.2	-0.9	0.5	-1.6	2.0
CC1=C(C(=O)N2CCCCCC2)CC(CC(=O)NC2CCCCC2)C(=O)N1Cc1ccc(F)cc1 (stereo not drawn)	5.5	0.3	0.8	/	/	/
N#C/C(=C\c1ccc(O)c(O)c1)C(=O)N1CCc2ccccc21	2.2	-58.9	-1.6	5.8	-6.0	77.4*
N#CC1C(=O)c2ccccc2C1c1ccccc1 (stereo not drawn)	1.4	0.5	-1.8	-4.4	19.6*	1.1
Cc1cccc(OCC(=O)N/N=C/c2cn[nH]c2-c2ccc(Cl)c(Cl)c2)c1	-7.9	-1.0	6.2	0.0	27.2*	-3.3
Cc1ccc(S(=O)(=O)N2CCOCC2)cc1C(=O)NCCCN1CCCC1=O	-1.9	1.8	4.3	/	/	-2.0
COc1ccc(NC(=O)Nc2ccc3[nH]ccc3c2)cc1	-5.8	0.6	0.6	-0.3	34.8*	-7.0
COc1cccc(-c2noc(-c3cccnc3)n2)c1	-3.8	1.2	-2.3	-5.8	1.4	-23.8
COc1ccc(OCC(=O)Nc2cccc(-c3nc4ccccc4[nH]3)c2)cc1	7.9	0.0	0.1	-6.7	19.5*	44.2
COCCSc1nnc(NC(=O)c2ccc([N+](=O)[O-])cc2)s1	3.3	0.9	-0.1	7.4	0.5	-12.9
O=S1(=O)C[C@H](N2CCN(CCO)CC2)[C@@H](COCc2ccccc2)N1	-4.2	-3.6	1.2	/	/	1.0
O=C(Nc1ccc(S(=O)(=O)N2CCCCC2)cc1)c1ccc(Cl)nc1	1.6	-1.6	-0.3	34.8	24.1*	-11.0
COc1ccc(-c2cc(=O)c3c(O)c(OC)c(O)cc3o2)cc1	-5.1	0.0	1.0	-2.6	12.3*	-14.3
O=C(N/N=C/c1ccncc1)C1CC1(c1ccccc1)c1ccccc1 (stereo not drawn)	3.2	1.1	-0.3	7.8	-0.4	-4.5
O=C(NCC1CCCCC1)c1ccc2nc([C@@H]3O[C@H](CO)[C@@H](O)[C@H]3O)[nH]c2c1	-9.0	3.5	-1.2	/	/	-0.4
OC(c1ccc(Cl)c(F)c1)c1ncc(-c2cccc(C(F)(F)F)c2)[nH]1 (stereo not drawn)	43.4	1.7	-0.3	/	/	-10.6
SMILES	FAS-TE inh	SENP1 FRET inh	iPSC survival up	Arrestin-AP2 inh	GRIN3A LBD mod	H9c2 protect
Oc1ccc(Cl)cc1CNCc1ccc(Cl)cc1	0.7	-5.8	0.9	11.0	-1.2	1.0
COC(=O)c1ccc(NC(=O)Nc2ccc3c(c2)OCO3)cc1	4.2	-0.8	-0.1	-10.6	23.7*	-4.7
CN(C)S(=O)(=O)c1cccc(NC(=S)N/N=C/c2cc(Br)ccc2O)c1	24.3	-36.5	-0.6	27.0	11.7*	10.8
CC(C)(C)c1ccc(-c2noc(-c3ccno3)n2)cc1	14.5	-3.4	-0.2	-8.4	12.5*	-7.0
Cc1cc(NC(=O)CC2CCCC2)n(-c2nc3ccccc3[nH]2)n1	20.4	-0.1	-1.1	7.0	-7.1	32.5
CC(C)Cc1ccc(C(=O)Nc2ccc(Cc3ccncc3)cc2)o1	6.0	-0.2	-0.1	16.4	3.2	-3.4
CCc1nc2c(OCCC3CCCCC3)cccn2c1N(C=O)Cc1ccccc1	25.6	-6.7	-2.4	/	/	-6.6
COc1cc(/C=C(\C#N)C(=O)NCCc2ccccc2)cc(OC)c1O	-0.5	-35.7	-1.6	-7.8	2.9	10.0
COc1cc(/C=C2\SC(=S)N(CC(=O)Nc3ccc(O)cc3)C2=O)cc(OC)c1OC	5.2	3.2	-1.0	49.6	13.5*	-11.1
O=C(COC(=O)Cc1ccccc1F)Nc1ccc2[nH]c(=O)[nH]c2c1	-3.0	-14.1	-0.4	-4.4	-1.3	2.9
CCOC(=O)c1ccccc1NC(=O)Nc1ccc(OC)c(OC)c1	-7.3	2.2	-0.2	12.3	0.5	3.7
Cc1ccc(NC(=O)COc2ccc(/C=N/NC(=O)CSCc3ccccc3)cc2)cc1	-3.6	1.4	0.5	-3.6	18.2*	3.8
CCOc1cc(/C=N/NC(=O)c2cc3c(ccc4ccccc43)o2)ccc1O	-0.5	2.6	-0.3	-0.8	28.3*	39.8
O=C(CCC(NC(=O)OCc1ccccc1)C(=O)OCc1ccccc1)NCC(=O)OCc1ccccc1 (stereo not drawn)	15.1	-0.3	-1.8	1.6	11.9*	-14.4
COc1cccc(/C=C2\SC(=S)N(CCC(=O)NCCc3ccc(O)cc3)C2=O)c1	33.2	3.8	-0.6	-8.9	16.2*	-13.9
COc1cccc(NC(=O)COc2ccc(C)cc2)c1	0.8	0.3	-1.7	-3.7	1.0	-12.2
Cc1ccccc1-c1csc(C(O)c2ccccc2)n1 (stereo not drawn)	-0.6	0.7	1.4	/	/	-3.5
CCOc1ccc(-n2c(SCC(=O)Nc3ccc(Br)cc3)nc3n[nH]c(C)c3c2=N)cc1	-3.4	-2.2	0.3	-1.7	18.6*	3.5
Cc1cc(NC(=O)/C=C/c2ccccc2Cl)no1	-12.1	-6.8	3.7	6.6	0.3	-3.8

Compound activity (PubChem)
